Measured values from ChEMBL document CHEMBL1240411, “Synthesis and evaluation of anti-Toxoplasma gondii and antimicrobial activities of thiosemicarbazides, 4-thiazolidinones and 1,3,4-thiadiazoles” (Eur J Med Chem, 2010).
Values after ≈ are worked out from the molar mass of the structure shown.

Legend:
[1] = Cytotoxicity against african green monkey Vero cells infected with tachyzoites of Toxoplasma gondii RH after 24 hrs; type: cell-based; conditions: chlorocebus sabaeus, read-out: LD50
Summary of the method: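 Vero cells were infected with RH tachyzoites (10:1, 1 h), washed and incubated 24 h. They were then exposed 24 h to compound over 0.01–10 mM, in triplicate. Viability was scored by trypan blue exclusion, and LD50 was obtained by non-linear regression.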

Toxoplasma gondii [2] = assay: Antimicrobial activity against tachyzoites of Toxoplasma gondii RH infected in Vero cells assessed as reduction of infected cells after 24 hrs; type: functional; conditions: read-out: LD50 (the source's name)
Summary of the method: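 RH tachyzoites came from intraperitoneal passage in Swiss mice, harvested at 48 h. Vero cells were infected at a 10:1 parasite:host ratio for 1 h, washed with PBS and grown 24 h at 37 °C in medium 199 with 5% FCS. Compounds were then added at 0.1, 1 and 10 mM for 24 h. Cells were Bouin-fixed and Giemsa-stained, and at least 400 cells were counted by light microscopy. Mean ± SD, n = 3; Student's t-test.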

Staphylococcus aureus [3] = assay: Antibacterial activity against Staphylococcus aureus UFPEDA 02 after 24 to 48 hrs by serial dilution method; type: functional
Toxoplasma gondii [4] = assay: Antimicrobial activity against tachyzoites of Toxoplasma gondii RH infected in Vero cells assessed as reduction of infected cells at 10 mM after 24 hrs relative to control; type: functional; design: scale not given: the % may be the effect or the level left
Summary of the method: (§1)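 T. gondii RH tachyzoites were taken from mouse intraperitoneal passage. Vero cells were infected at 10:1 parasite:host for 1 h, PBS-washed, then held 24 h at 37 °C in medium 199 + 5% FCS. Compound exposure was 24 h at 37 °C. Cells were Bouin-fixed, Giemsa-stained and light-microscopy scored (≥400 cells) for % infected cells. Student's t-test, P<0.05. 13 assays in triplicate.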

Bacillus subtilis [5] = assay: Antibacterial activity against Bacillus subtilis UFPEDA 16 by disc diffusion method; type: functional
Summary of the method: (§2)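 Disc diffusion: discs holding known amounts of agent were laid on agar seeded with a standardized microbial suspension. DMSO discs (CH₂Cl₂ for ketoconazole tests) served as negative controls. Read-out was mean zone of inhibition (mm). Run in triplicate, repeated if results differed.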

Staphylococcus aureus [6] = assay: Antibacterial activity against Staphylococcus aureus UFPEDA 02 by disc diffusion method; type: functional; summary of the method: as §2
[7] = Cytotoxicity against african green monkey Vero cells after 24 hrs; type: cell-based; conditions: chlorocebus sabaeus, read-out: LD50
Toxoplasma gondii [8] = assay: Antimicrobial activity against tachyzoites of Toxoplasma gondii RH infected in Vero cells assessed as reduction of infected cells at 1 mM after 24 hrs relative to control; type: functional; design: scale not given: the % may be the effect or the level left; summary of the method: as §1
Bacillus subtilis [9] = assay: Antibacterial activity against Bacillus subtilis UFPEDA 16 after 24 to 48 hrs by serial dilution method; type: functional
Toxoplasma gondii [10] = assay: Antimicrobial activity against tachyzoites of Toxoplasma gondii RH infected in Vero cells assessed as reduction of infected cells at 0.1 mM after 24 hrs relative to control; type: functional; design: scale not given: the % may be the effect or the level left; summary of the method: as §1
Aspergillus niger [11] = assay: Antifungal activity against Aspergillus niger UFPEDA 2003 by disc diffusion method; type: functional; summary of the method: as §2
Candida [12] = assay: Antifungal activity against Candida sp. UFPEDA 2224 after 24 to 48 hrs by serial dilution method; type: functional
Summary of the method: (§3)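 Only compounds giving a disc-diffusion mean inhibition zone of at least 18 mm were carried to MIC. Nistatin and ketoconazole served as antifungal references.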

Candida albicans [13] = assay: Antifungal activity against Candida albicans UFPEDA 1007 after 24 to 48 hrs by serial dilution method; type: functional; summary of the method: as §3
Aspergillus niger [14] = assay: Antifungal activity against Aspergillus niger UFPEDA 2003 after 24 to 48 hrs by serial dilution method; type: functional; summary of the method: as §3
[15] = tested on: Mycolicibacterium smegmatis; assay: Antibacterial activity against Mycobacterium smegmatis UFPEDA 71 after 24 to 48 hrs by serial dilution method; type: functional
Escherichia coli [16] = assay: Antibacterial activity against Escherichia coli UFPEDA 224 by disc diffusion method; type: functional; summary of the method: as §2
[17] = tested on: Mycolicibacterium smegmatis; assay: Antibacterial activity against Mycobacterium smegmatis UFPEDA 71 by disc diffusion method; type: functional; summary of the method: as §2
Escherichia coli [18] = assay: Antibacterial activity against Escherichia coli UFPEDA 224 after 24 to 48 hrs by serial dilution method; type: functional
Candida [19] = assay: Antifungal activity against Candida sp. UFPEDA 2224 by disc diffusion method; type: functional; summary of the method: as §2
Candida albicans [20] = assay: Antifungal activity against Candida albicans UFPEDA 1007 by disc diffusion method; type: functional; summary of the method: as §2

Row | Compound | CC50 at 24 h [1] [µM] | LC50 (Toxoplasma gondii [2]) [µM] | MIC (Staphylococcus aureus [3]) [µg/mL] | Activity (Toxoplasma gondii [4]) [%] | CC50 at 24 h [7] [µM] | Activity (Toxoplasma gondii [8]) [%] | MIC (Bacillus subtilis [9]) [µg/mL] | Activity (Toxoplasma gondii [10]) [%] | also measured
1 | Cc1[nH]cnc1C(=O)N/N=C1\SC(CC(=O)O)C(=O)N1c1ccccc1 (stereo not drawn) | 5000 | 1500 | 250 (≈ 670 µM) | 0 | 5000 | 42 | 270 (≈ 723 µM) | 69 | inhibition zone (IZ) (Bacillus subtilis [5]): 27 mm; inhibition zone (IZ) (Staphylococcus aureus [6]): 19 mm
2 | Cc1[nH]cnc1-c1nnc(Nc2ccc(Cl)cc2)s1 | 80 | 50 | – | 1 | > 10000 | 8 | – | 12 | –
3 | Nc1ccc(S(=O)(=O)Nc2ncccn2)cc1 [SULFADIAZINE] | > 10000 | 6000 | – | 36 | > 10000 | 48 | – | 64 | –
4 | COc1ccc(Nc2nnc(-c3nc[nH]c3C)s2)cc1 | 100 | 50 | – | 0 | > 10000 | 14 | – | 28 | –
5 | Cc1[nH]cnc1C(=O)N/N=C1\SC(CC(=O)O)C(=O)N1c1ccc(F)cc1 (stereo not drawn) | 1000 | 100 | – | 0 | 5000 | 22 | – | 59 | inhibition zone (IZ) (Aspergillus niger [11]): 18 mm
6 | Cc1[nH]cnc1C(=O)NNC(=S)Nc1ccccc1 | 50 | 50 | 190 (≈ 690 µM) | 0 | 1000 | 6 | 140 (≈ 508 µM) | 18 | inhibition zone (IZ) (Bacillus subtilis [5]): 27 mm; inhibition zone (IZ) (Staphylococcus aureus [6]): 18 mm
7 | NYSTATIN | – | – | – | – | – | – | – | – | MIC (Candida [12]): 50 µg/mL; MIC (Candida albicans [13]): 50 µg/mL; MIC (Aspergillus niger [14]): 50 µg/mL
8 | COc1ccc(NC(=S)NNC(=O)c2nc[nH]c2C)cc1 | 70 | 60 | 210 (≈ 688 µM) | 0 | 1000 | 12 | 160 (≈ 524 µM) | 22 | inhibition zone (IZ) (Bacillus subtilis [5]): 22 mm; inhibition zone (IZ) (Staphylococcus aureus [6]): 19 mm
9 | COc1ccc(N2C(=O)C(CC(=O)O)S/C2=N\NC(=O)c2nc[nH]c2C)cc1 (stereo not drawn) | 1000 | 500 | – | 0 | 5000 | 17 | – | 73 | –
10 | O=C(N[C@H](CO)[C@H](O)c1ccc([N+](=O)[O-])cc1)C(Cl)Cl [CHLORAMPHENICOL] | – | – | 35 (≈ 108 µM) | – | – | – | 30 (≈ 92.8 µM) | – | –
11 | CC(=O)N1CCN(c2ccc(OCC3COC(Cn4ccnc4)(c4ccc(Cl)cc4Cl)O3)cc2)CC1 (stereo not drawn) [KETOCONAZOLE] | – | – | – | – | – | – | – | – | MIC (Candida [12]): 40 µg/mL (≈ 75.3 µM); MIC (Candida albicans [13]): 25 µg/mL (≈ 47 µM)
12 | Cc1[nH]cnc1-c1nnc(Nc2ccccc2)s1 | 600 | 50 | – | 0.36 | > 10000 | 10 | – | 13 | –
13 | Cc1[nH]cnc1-c1nnc(Nc2ccc(F)cc2)s1 | 70 | 50 | – | 3 | > 10000 | 6 | – | 22 | –
14 | CO[C@H]1/C=C/O[C@@]2(C)Oc3c(C)c(O)c4c(O)c(c(/C=N/N5CCN(C)CC5)c(O)c4c3C2=O)NC(=O)/C(C)=C\C=C\[C@H](C)[C@H](O)[C@@H](C)[C@@H](O)[C@@H](C)[C@H](OC(C)=O)[C@@H]1C [RIFAMPIN] | – | – | – | – | – | – | – | – | MIC [15]: 55 µg/mL (≈ 66.8 µM)
15 | Cc1[nH]cnc1C(=O)NNC(=S)Nc1ccc(F)cc1 | 60 | 50 | 190 (≈ 648 µM) | 0 | 10000 | 8 | 130 (≈ 443 µM) | 14 | inhibition zone (IZ) (Escherichia coli [16]): 21 mm; inhibition zone (IZ) (Bacillus subtilis [5]): 28 mm; inhibition zone (IZ) (Staphylococcus aureus [6]): 20 mm; MIC [15]: 160 µg/mL (≈ 545 µM); inhibition zone (IZ) [17]: 20 mm; MIC (Escherichia coli [18]): 250 µg/mL (≈ 852 µM)
16 | NC(=O)NO [HYDROXYUREA] | > 10000 | 500 | – | 1 | > 10000 | 4 | – | 53 | –
17 | Cc1[nH]cnc1C(=O)NNC(=S)Nc1ccc(Cl)cc1 | 60 | 60 | 190 (≈ 613 µM) | 1 | > 10000 | 8 | 130 (≈ 420 µM) | 11 | inhibition zone (IZ) (Bacillus subtilis [5]): 29 mm; inhibition zone (IZ) (Staphylococcus aureus [6]): 25 mm; MIC [15]: 150 µg/mL (≈ 484 µM); inhibition zone (IZ) [17]: 21 mm
18 | Cc1[nH]cnc1C(=O)N/N=C1\SC(CC(=O)O)C(=O)N1c1ccc(Cl)cc1 (stereo not drawn) | 1000 | 1500 | – | 0.19 | > 10000 | 51 | – | 63 | inhibition zone (IZ) (Candida [19]): 20 mm; inhibition zone (IZ) (Candida albicans [20]): 20 mm; MIC (Candida [12]): 300 µg/mL (≈ 736 µM); MIC (Candida albicans [13]): 280 µg/mL (≈ 687 µM)
